Hep lipid drop = hepatic lipid droplet formation modulation; AML12 mouse hepatocytes, oleate lipid droplets, BODIPY imaging; inhibition, % at 6.5 µM; actives 0.4% (n = 240,000); AID 1656;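 active = lipid droplet intensity inhibited by at least 50%, with more than 500 cells counted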
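Material – mouse AML12 hepatocyte cell line, fixed after treatment · Compound dosing – one dose, 6.5 µM compound · Times – compound with oleate, overnight · Measured by – Image-based BODIPY and DAPI two-channel analysis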
UPR XBP1 act = adaptive UPR (XBP1) activation; activation, % at 20 µM; actives 0.33% (n = 330,000); CHO-XBP1 luciferase reporter, IRE1-XBP1 UPR activation, luminescence; percent of tunicamycin response, DMSO as zero;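 active = versus positive control, 20 µM dose yields 30% or more activation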;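 also: 100% = tunicamycin at 10 µg/mL and 0% = DMSO only wells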
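Material: CHO cell line with stable XBP1 luciferase reporter; buffer or medium: F12 medium containing 10% fetal bovine serum; compound: single point, 20 µM final compound, 1% DMSO; incubation: 6 h treatment, 37 °C; measured by: glow luminescence from Steady-Glo reagent; evaluation: activation, % of tunicamycin; control set: tunicamycin high, DMSO low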
CHOP inh = inhibitors of CHOP induction in ER stress response. actives 3.8% (n = 220,000). inhibition, % at 10 µM. CHO-K1 CHOP-promoter luciferase, tunicamycin-induced, 15-18 h;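 active = compounds that reduced the stress-induced luciferase reporter signal by more than about 70% of percent inhibition, limit read from the data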;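 also: 0% = tunicamycin plus vehicle and 100% = wells without tunicamycin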
CHOP UPR activ = activators of apoptotic arm of unfolded protein response (CHOP) | activation, % at 10 µM | actives 0.34% (n = 330,000) | AID 449763 | CHO-CHOP luciferase reporter, UPR activation, luminescence; percent of tunicamycin response over DMSO baseline;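 active = at 10 µM dose, activation of 40% or more, normalized to positive control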;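 also: 100% = tunicamycin at 10 µg/mL and 0% = DMSO alone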
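Assay system: CHO-CHOP cells, stable luciferase reporter of PERK-eIF2a-CHOP signalling / Buffer or medium: F12 plus 10% serum / Compound dosing: one dose, 10 µM in 0.5% DMSO / Times: 6 h compound treatment, 37 °C / Technique: luciferase luminescence / Read-out: % reporter activation, DMSO baseline versus tunicamycin full activation / Benchmarks: tunicamycin and DMSO controls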
TMEM16A inh = mouse TMEM16A channel inhibition, primary screen | Q8BHY3 | HEK293 TMEM16A/YFP iodide influx fluorescence, ionomycin | normalized B-score (activity score, 25-100; higher = stronger inhibition) at 10 µM | actives 1.2% (n = 310,000);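 active = ratio plate-corrected score three or more library SD toward inhibition, starting fluorescence score within five deviations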;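 also: score derived from kinetic fluorescence span divided by baseline fluorescence per well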
Target sequence (Q8BHY3 whole entry, looked up): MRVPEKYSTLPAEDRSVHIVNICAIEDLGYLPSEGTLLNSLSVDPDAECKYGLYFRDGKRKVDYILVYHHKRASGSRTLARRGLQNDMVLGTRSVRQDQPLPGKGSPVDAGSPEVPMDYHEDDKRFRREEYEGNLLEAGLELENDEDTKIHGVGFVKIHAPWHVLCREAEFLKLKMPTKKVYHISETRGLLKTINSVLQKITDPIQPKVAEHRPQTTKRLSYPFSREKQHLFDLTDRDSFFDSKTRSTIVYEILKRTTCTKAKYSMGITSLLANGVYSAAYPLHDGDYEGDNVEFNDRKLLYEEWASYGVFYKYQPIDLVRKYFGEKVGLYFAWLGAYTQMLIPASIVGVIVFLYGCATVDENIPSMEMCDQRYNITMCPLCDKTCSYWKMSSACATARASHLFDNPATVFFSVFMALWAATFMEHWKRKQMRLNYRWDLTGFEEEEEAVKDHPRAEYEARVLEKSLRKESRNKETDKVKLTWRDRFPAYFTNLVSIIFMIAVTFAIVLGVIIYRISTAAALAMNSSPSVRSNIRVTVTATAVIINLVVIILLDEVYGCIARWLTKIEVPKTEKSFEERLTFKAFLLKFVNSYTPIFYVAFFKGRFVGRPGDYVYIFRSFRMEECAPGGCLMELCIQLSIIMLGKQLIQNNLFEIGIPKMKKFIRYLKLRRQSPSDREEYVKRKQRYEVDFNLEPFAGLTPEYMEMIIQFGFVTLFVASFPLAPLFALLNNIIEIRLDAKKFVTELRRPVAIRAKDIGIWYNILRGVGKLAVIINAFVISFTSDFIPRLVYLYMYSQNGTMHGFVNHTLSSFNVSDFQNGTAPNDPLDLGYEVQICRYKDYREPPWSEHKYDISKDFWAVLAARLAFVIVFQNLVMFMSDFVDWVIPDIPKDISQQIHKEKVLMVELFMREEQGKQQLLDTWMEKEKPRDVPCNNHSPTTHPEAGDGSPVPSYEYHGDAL
TMEM16A act = activates or potentiates the mouse TMEM16A chloride channel. Q8BHY3. HEK293 TMEM16A/YFP-H148Q/I152L, iodide quench fluorescence; stronger effect = lower value. B-score at 10 µM. actives 0.3% (n = 340,000). AID 623877;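 active = fluorescence-ratio B-score plate-corrected deviation score at least 3 library SD below zero, with starting fluorescence score within 5 deviations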;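 also: channel opened by trigger with iodide after compound preincubation; score built on the fluorescence ratio of max minus min over baseline; more negative score means more quench and so TMEM16A activation or potentiation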
Lipid drop inh = hepatic lipid droplet formation inhibition, confirmed. inhibition, % at 5.2 µM. shares compounds with Hep lipid drop. AID 463183. actives 65% (n = 870). AML12 mouse hepatocytes, BODIPY lipid droplet imaging; droplets induced with 100 µM oleic acid;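 active = inhibition of lipid droplet metric at least 50%, with more than 300 cells in each of four replicates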;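 also: plate controls were DMSO with oleic acid for no effect and 5 µM Triacsin-C for full effect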
AML12 cytotox = toxic to AML12 mouse hepatocytes in counter-screen | AID 463200 | z-score at 5 µM | shares compounds with Hep lipid drop | DAPI nuclear morphology cytotoxicity imaging; stronger effect = higher value; cells fed 100 µM oleate overnight | actives 3% (n = 870); in the data active = z-score above about 6.3;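 also: compound exposure lasted overnight at 37 °C before fixation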
AML12 tox ATP = AML12 hepatocyte cytotoxicity, confirmed | AML12 mouse hepatocyte viability, ATP luminescence; cells loaded with 100 µM oleic acid | shares compounds with Hep lipid drop | 530 tested, under 10 active | cytotoxicity, % at 50 µM;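 active = cytotoxicity above 50% in each of four replicates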;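 also: compound exposure lasted overnight at 37 °C before the ATP read; 0% = DMSO-treated cells and 100% = wells with no cells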
CHOP confirm = confirmation of CHOP induction inhibitors; shares compounds with CHOP inh; CHO-CHOP promoter luciferase reporter, tunicamycin-induced, luminescence; inhibition, % at 10 µM; actives 45% (n = 2,100); AID 504437;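 active = mean of three repeat readings of reporter signal inhibition above a set limit, cut at about 70% in these data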;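 also: 0% = tunicamycin plus vehicle and 100% = wells lacking tunicamycin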
UPR CHOP confirm = confirmation of apoptotic unfolded protein response (CHOP) activators | shares compounds with CHOP UPR activ | CHO-CHOP cells, CHOP-luciferase reporter luminescence; percent of tunicamycin response, DMSO as zero | activation, % at 10 µM | actives 64% (n = 1,000) | AID 463112; in the data active = activation above about 33%;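 also: 0% = DMSO wells and 100% = tunicamycin 10 µg/mL wells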
XBP1 UPR conf = confirmation of adaptive unfolded protein response (XBP1) activators. shares compounds with UPR XBP1 act. CHO-XBP1 IRE1-XBP1 luciferase reporter, luminescence. activation, % at 20 µM. actives 63% (n = 1,000);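 active = reporter signal at least 30% of the positive control's activation in two or more of four replicate wells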;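 also: plate controls were DMSO negative control for no effect and tunicamycin 10 µg/mL positive control for full effect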
Starred values were filed as active, the others as inactive; i = inactive; / = not tested or not shown. An excerpt weighted towards active compounds, which were near 4.2% of everything screened.

SMILES	Hep lipid drop	UPR XBP1 act	CHOP inh	CHOP UPR activ	TMEM16A inh	TMEM16A act	Lipid drop inh	AML12 cytotox	others
CN(C(=O)CSc1cc(C(=O)c2nccn2C)c2ccccc2n1)c1ccccc1	81*	27	-2	95*	i	i	-16	-0.019	UPR CHOP confirm=94*
COc1ccc(-c2nc(NC(=O)Cn3ccc(C(F)(F)F)n3)sc2C)cc1	68*	-9	103*	-2	i	i	104*	-0.3	AML12 tox ATP=37;CHOP confirm=74*
COc1ccc(CN(C(=S)Nc2ccccc2)C2CC(=O)N(c3ccc(Cl)cc3)C2=O)cc1 (stereo not given)	/	-4	72*	3	i	i	/	/
Oc1ccc(N=Nc2cccc(C(F)(F)F)c2)cc1C=Nc1ccc(N2CCOCC2)cc1	58*	2	104*	5	i	i	41	-0.23	CHOP confirm=73*
COc1cccc(CNC(=O)C2CCCN(S(=O)(=O)c3c(C)noc3/C=C/N(C)C)C2)c1 (stereo not given)	74*	-3	/	1	i	i	80*	-0.47	AML12 tox ATP=13
CCOC(=O)c1cc(CC)sc1NC(=O)C1CC(=O)NN1Cc1ccccc1 (stereo not given)	82*	-1	51	0	i	i	110*	-0.28	AML12 tox ATP=-3
O=C(Nc1cccc(Cn2cccn2)c1)c1cc2c(s1)CCCC2	55*	0	5	4	i	i	57	-0.11	AML12 tox ATP=26
C=CC[C@@H](CC(=O)N[C@H](CO)Cc1ccccc1)C(=O)N[C@H](COC(=O)[C@@H](CC=C)Cc1ccc(F)cc1)Cc1ccccc1	/	-1	/	4	/	i	/	/
O=C(CCC(F)(F)F)N1CCC(CO)(CCc2ccccc2)CC1	-4	0	/	2	i	i	/	/
O=C(Nc1ccccc1)C1=C[C@@H](C2CCCCC2)C[C@@H](OCc2ccc(CO)cc2)O1	53*	4	-28	2	i	i	65*	-0.34	AML12 tox ATP=8
Cc1ccccc1N/C(=N/S(=O)(=O)c1ccccc1)c1ccc(F)cc1	54*	-1	6	1	i	i	-10	0.38
Cc1ccc(C(=O)Nc2nc(-c3ccccn3)cs2)s1	/	7	/	31	/	i	/	/
CC(C)CC(NC(=O)c1ccc(Cl)cc1)C(=O)OCC(=O)c1ccc2c(c1)NC(=O)CO2 (stereo not given)	17	49*	107*	37	i	i	/	/	CHOP confirm=74*;XBP1 UPR conf=99*
COc1ccc(-c2c/c(=N\c3nc(-c4ccccc4)c(C)s3)c3ccccc3o2)cc1O	58*	34*	/	7	i	i	-20	23*	XBP1 UPR conf=39*
COc1cccc(CNC(=O)CCNC(=O)C2CCN(S(=O)(=O)c3ccccc3)CC2)c1	60*	-1	/	0	i	i	81*	-0.74	AML12 tox ATP=13
C=C(C)Cn1c(N2CCC(Cc3ccccc3)CC2)nc2c1c(=O)[nH]c(=O)n2C	64*	0	99*	2	i	i	107*	-0.55	AML12 tox ATP=-2;CHOP confirm=125*
CSc1nnc(-c2ccncc2)n1/N=C/c1cn(-c2ccccc2)nc1-c1ccc(Cl)cc1	-23	8	35	1	i	i	/	/
CCOC(=O)C1=CN(CC)S(=O)(=O)NC1c1cccc(OC)c1 (stereo not given)	/	5	/	3	/	i	/	/
CC(C)(C)c1cc(NC(=O)Nc2ccc(Cl)cc2Cl)no1	50*	1	96*	3	i	i	32	-0.81	CHOP confirm=13
Cc1cc2oc(C(=O)N(Cc3ccc(N(C)C)cc3)CC3CCCO3)c(C)c2cc1C (stereo not given)	-16	-2	/	0	i	i	/	/
COc1ccc(C(=O)OC(C)C(=O)NC(C)CCc2ccccc2)cc1OC (stereo not given)	103*	-5	/	-2	i	i	107*	-0.018	AML12 tox ATP=14
c1ccc(CCSc2nccn2-c2ccccc2)cc1	/	5	40	1	i	i	/	/
CCOC(=O)c1sc(NC(=O)CCN2CCN(CC)CC2)c(C(=O)OCC)c1C	-6	4	-13	1	i	i	/	/
S=c1[nH]nc(-c2cc(-c3ccccc3)n[nH]2)n1/N=C/c1ccccc1	0	2	51	1	i	i	/	/
COc1cc(SC)ccc1C(=O)OC(C)C(=O)Nc1ccc(NC(C)=O)cc1 (stereo not given)	59*	-5	/	0	i	i	87*	-0.92	AML12 tox ATP=12
SMILES	Hep lipid drop	UPR XBP1 act	CHOP inh	CHOP UPR activ	TMEM16A inh	TMEM16A act	Lipid drop inh	AML12 cytotox	others
COC(=O)/C=C/S(=O)(=O)c1ccc(NC(C)=O)cc1	/	-8	/	-10	i	i	/	/	CHOP confirm=64
COc1ccc(NC(=O)CN2CCN(c3ccc(F)cc3)CC2)cc1	/	-1	/	-2	i	i	/	/
CCOc1ccc2nc(NC(=O)CSc3nc4ccccc4c(=O)n3Cc3ccco3)sc2c1	57*	3	42	-2	i	i	106*	-0.69	AML12 tox ATP=14
FC(F)(F)c1cccc(-c2ccc(/C=N/Nc3nncc(-c4ccccc4)n3)o2)c1	0	5	65	1	i	i	/	/
Cc1ccccc1NC(=O)Cc1nc(COC(=O)c2ccc(O)cc2O)cs1	1	-7	/	-1	i	i	/	/
CCCCNC(=O)c1ccccc1C(=O)NCCCC	7	0	14	0	i	i	/	/
O=C(Cc1ccc(Br)cc1)Nc1ccc2[nH]ncc2c1	3	2	/	17	i	i	/	/
COCCSc1ccccc1C(=O)NCC1CCCO1 (stereo not given)	-10	-4	7	-1	i	i	/	/

Screens (PubChem)
